# Laboratory results as given in ChEMBL document CHEMBL1132240, “Design and synthesis of modified quinolones as antitumoral acridones” (J Med Chem, 1999).
# Key:
# P388 [1] = experiment: In vivo antitumor activity against Murine P388 Leukemia at 60 mg/kg dose;(Median survival time of treated mice)/(median survival time of controls) x100; assay type: functional, Mus musculus
# Procedure, shortened: (§1)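 Female BD2F1 mice (8 weeks, 20-22 g), eight per group, given 10^5 P388 cells ip on day 0. From 24 h later, drug was given ip once daily for 9 days as a micronized suspension in 0.5% carboxymethylcellulose. Deaths were recorded daily over a 33-day study. %T/C = median survival time of treated / median survival time of controls × 100; >125 taken as significant.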
# CHO [2] = experiment: Cytotoxic activity against solid tumor, CHO (Chinese hamster ovaric carcinoma) concentration of agent required to reduce cell viability by 50%; assay type: functional, cell-based; conditions: Cricetulus griseus
# Procedure, shortened: (§2)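 Modified MTT assay. Cells seeded per well with graded drug: CHO 2.5 × 10^3, B16 5 × 10^3, P388 and LLC 10^4, HL-60 and LoVo 5 × 10^4. After 68 h, MTT (2.5 mg/mL) added for 4 h at 37 °C. Formazan dissolved in DMSO and A550 read. Inhibition taken as fractional A550 decrease vs control. IC50/IC90 from Chou's median-effect equation.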
# LoVo [3] = experiment: Cytotoxic activity against solid tumor, LoVo, (human colon adenocarcinoma) concentration of agent required to reduce cell viability by 90%; assay type: functional; procedure, shortened: as §2
# [4] = Ratio of cytotoxicity of compound towards bone marrow sample and to that of HL-60 was determined as IC90BM/IC90HL; assay type: functional
# Procedure, shortened: (§3)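 Second-stage assay on HL-60 (5 × 10^4/well) and soybean-agglutinin-negative mononuclear marrow cells (5 × 10^5/well) from six healthy donors. Four wells per concentration, 48 h at 37 °C, then [125I]iododeoxyuridine plus fluorodeoxyuridine for 18 h. Inhibition from fractional uptake decrease; IC50/IC90 by median-effect equation. Ranges are antilog(mean log ± 2SD); ratios use mean antilogs.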
# P388 [5] = experiment: Cytotoxic activity against murine lymphocytic leukemia P388 concentration of agent required to reduce cell viability by 50%; assay type: functional, cell-based; conditions: Mus musculus; procedure, shortened: as §2
# P388 [6] = experiment: In vivo antitumor activity against Murine P388 Leukemia at 20 mg/kg dose;(Median survival time of treated mice)/(median survival time of controls) x100; assay type: functional, Mus musculus; procedure, shortened: as §1
# HL-60 [7] = experiment: Cytotoxic activity against human promyelocytic leukemia HL-60 concentration of agent required to reduce cell viability by 90%; assay type: functional; procedure, shortened: as §2
# Homo sapiens [8] = organism: Homo sapiens; experiment: Relative cytotoxicity against human bone marrow samples; assay type: functional; procedure, shortened: as §3
# P388 [9] = experiment: Cytotoxic activity against murine lymphocytic leukemia P388 concentration of agent required to reduce cell viability by 90%; assay type: functional; conditions: Mus musculus; procedure, shortened: as §2
# B16 [10] = experiment: Cytotoxic activity against solid tumor, B16 (murine melanoma) concentration of agent required to reduce cell viability by 50%; assay type: functional, cell-based; conditions: Mus musculus; procedure, shortened: as §2
# [11] = Ratio of cytotoxicity of compound towards bone marrow sample and to that of HL-60 was determined as IC50BM/IC90HL; assay type: functional; procedure, shortened: as §3
# [12] = system: Lewis lung carcinoma cell line; experiment: Cytotoxic activity against solid tumor LLC(Lewis lung carcinoma), concentration of agent required to reduce cell viability by 50%; assay type: functional, cell-based; conditions: Mus musculus; procedure, shortened: as §2
# HL-60 [13] = experiment: Cytotoxic activity against human promyelocytic leukemia HL-60 concentration of agent required to reduce cell viability by 50%; assay type: functional, cell-based; procedure, shortened: as §2
# LoVo [14] = experiment: Cytotoxic activity against solid tumor, LoVo, (human colon adenocarcinoma) concentration of agent required to reduce cell viability by 50%; assay type: functional, cell-based; procedure, shortened: as §2
# P388 [15] = experiment: In vivo antitumor activity against Murine P388 Leukemia at 6.67 mg/kg dose;(Median survival time of treated mice)/(median survival time of controls) x100; assay type: functional, Mus musculus; procedure, shortened: as §1
# HL-60 [16] = experiment: (§4) Relative cytotoxicity against human promyelocytic leukemia(HL-60) cells; assay type: functional; procedure, shortened: as §3
# B16 [17] = experiment: Cytotoxic activity against solid tumor, B16 (murine melanoma) concentration of agent required to reduce cell viability by 90%; assay type: functional; conditions: Mus musculus; procedure, shortened: as §2
# [18] = Ratio of cytotoxicity of compound towards bone marrow sample and to that of HL-60 was determined as IC50BM/IC50HL; assay type: functional; procedure, shortened: as §3
# HL-60 [19] = experiment: as §4; assay type: functional, cell-based; procedure, shortened: as §3
# CHO [20] = experiment: Cytotoxic activity against solid tumor, CHO (Chinese hamster ovaric carcinoma) concentration of agent required to reduce cell viability by 90%; assay type: functional; conditions: Cricetulus griseus; procedure, shortened: as §2
# [21] = system: Lewis lung carcinoma cell line; experiment: Cytotoxic activity against solid tumor LLC(Lewis lung carcinoma), concentration of agent required to reduce cell viability by 90%; assay type: functional; conditions: Mus musculus; procedure, shortened: as §2
# B16 [22] = experiment: Cytotoxic activity against solid tumor, B16 (murine melanoma) Concentration of agent required to reduce cell viability by 90%; assay type: functional; conditions: Mus musculus; procedure, shortened: as §2
# CHO [23] = experiment: Cytotoxic activity against solid tumor, CHO (Chinese hamster ovaric carcinoma) Concentration of agent required to reduce cell viability by 50%; assay type: functional, cell-based; conditions: Cricetulus griseus; procedure, shortened: as §2
# P388 [24] = experiment: Cytotoxic activity against Murine Lymphocytic Leukemia P388 Concentration of agent required to reduce cell viability by 50%; assay type: functional, cell-based; conditions: Mus musculus; procedure, shortened: as §2
# P388 [25] = experiment: Cytotoxic activity Murine Lymphocytic Leukemia P388 Concentration of agent required to reduce cell viability by 90%; assay type: functional; conditions: Mus musculus; procedure, shortened: as §2
# HL-60 [26] = experiment: Cytotoxic activity against Human promyelocytic Leukemia HL-60 Concentration of agent required to reduce cell viability by 90%; assay type: functional; procedure, shortened: as §2
# Homo sapiens [27] = organism: Homo sapiens; experiment: Relative cytotoxicity against Human bone marrow samples; Value is in range, activity expressed as IC50; assay type: functional; procedure, shortened: as §3
# CHO [28] = experiment: Cytotoxic activity against solid tumor, CHO (Chinese hamster ovaric carcinoma) Concentration of agent required to reduce cell viability by 90%; assay type: functional; conditions: Cricetulus griseus; procedure, shortened: as §2
# HL-60 [29] = experiment: Cytotoxic activity against Human promyelocytic Leukemia HL-60 Concentration of agent required to reduce cell viability by 50%; assay type: functional, cell-based; procedure, shortened: as §2
# LoVo [30] = experiment: Cytotoxic activity against solid tumor, LoVo, (human colon adenocarcinoma) Concentration of agent required to reduce cell viability by 90%; assay type: functional; procedure, shortened: as §2
# HL-60 [31] = experiment: Relative cytotoxicity against Human promyelocytic Leukemia(HL-60) cells; Value is in range, activity expressed as IC90; assay type: functional; procedure, shortened: as §3
# [32] = Ratio of antilog(mean log IC50 in bone marrow sample) and antolog(mean log IC50) in HL-60); assay type: functional; procedure, shortened: as §3
# [33] = Ratio of antilog(mean log IC50 in bone marrow sample) and antolog(mean log IC90) in HL-60); assay type: functional; procedure, shortened: as §3
# B16 [34] = experiment: Cytotoxic activity against solid tumor, B16 (murine melanoma) Concentration of agent required to reduce cell viability by 50%; assay type: functional, cell-based; conditions: Mus musculus; procedure, shortened: as §2
# HL-60 [35] = experiment: Relative cytotoxicity against Human promyelocytic Leukemia(HL-60) cells; Value is in range, activity expressed as IC50; assay type: functional, cell-based; procedure, shortened: as §3
# Homo sapiens [36] = organism: Homo sapiens; experiment: Relative cytotoxicity against Human bone marrow samples; Value is in range, activity expressed as IC90; assay type: functional; procedure, shortened: as §3
# [37] = Ratio of antilog(mean log IC90 in bone marrow sample) and antolog(mean log IC90) in HL-60); assay type: functional; procedure, shortened: as §3
# LoVo [38] = experiment: Cytotoxic activity against solid tumor, LoVo, (human colon adenocarcinoma) Concentration of agent required to reduce cell viability by 50%; assay type: functional, cell-based; procedure, shortened: as §2
SMILES,IC50 (P388 [5]),IC90 (HL-60 [7]),IC90 (P388 [9]),IC50 [12],IC50 (HL-60 [13]),IC90 [21],IC90 (B16 [22]),IC50 (CHO [23]),IC50 (P388 [24]),IC90 (P388 [25]),IC90 (HL-60 [26]),IC90 (CHO [28]),IC50 (HL-60 [29]),IC50 (B16 [34]),further results
CCN(CC)CCn1c2cc(Cl)c(N)cc2c(=O)c2c(O)cc(OC)cc21,3.8 µM,8.4 µM,8 µM,5 µM,4.2 µM,11 µM,–,–,–,–,–,–,–,–,T/C (P388 [1]): 100%; IC50 (CHO [2]): 1.1 µM; IC90 (LoVo [3]): 6.3 µM; Ratio [4]: 4.1; T/C (P388 [6]): 97%; IC50 (Homo sapiens [8]): 3.26 µM; IC90 (Homo sapiens [8]): 14.8 µM; IC50 (B16 [10]): 1.6 µM; Ratio [11]: 0.8; IC50 (LoVo [14]): 1.5 µM; T/C (P388 [15]): 83%; IC90 (HL-60 [16]): 2.93 µM; IC90 (B16 [17]): 4 µM; Ratio [18]: 1.2; IC50 (HL-60 [19]): 1.86 µM; IC90 (CHO [20]): 5.9 µM
CCN(CC)CCn1c2cc(Cl)c(N)cc2c(=O)c2c(OC)cc(OC)cc21,4.3 µM,29 µM,14 µM,–,8.6 µM,–,–,–,–,–,–,–,–,–,–
CCn1c2cc(N3CCN(C)CC3)c(N)cc2c(=O)c2c(O)cc(OC)cc21,2.9 µM,24 µM,8.9 µM,9.3 µM,17 µM,11 µM,12 µM,6 µM,–,–,–,–,–,–,IC90 (LoVo [3]): 15 µM; Ratio [4]: 2.7; IC50 (Homo sapiens [8]): 10.7 µM; IC90 (Homo sapiens [8]): 89.1 µM; IC50 (B16 [10]): 8.6 µM; Ratio [11]: 0.4; IC50 (LoVo [14]): 10 µM; IC90 (HL-60 [16]): 22.9 µM; Ratio [18]: 0.4; IC50 (HL-60 [19]): 19.1 µM; IC90 (CHO [20]): 11 µM
CCn1c2cc(Cl)c(N)cc2c(=O)c2c(O)cc(O)cc21,–,–,–,16 µM,–,> 100 µM,28 µM,5.8 µM,1.6 µM,13 µM,74 µM,71 µM,13 µM,2.8 µM,IC50 (Homo sapiens [27]): 7.08 µM; IC90 (LoVo [30]): > 100 µM; IC90 (HL-60 [31]): 97.5 µM; Ratio [32]: 0.6; Ratio [33]: 0.1; IC50 (HL-60 [35]): 17 µM; IC90 (Homo sapiens [36]): 74.1 µM; Ratio [37]: 0.5; IC50 (LoVo [38]): 15 µM
CCn1c2cc(N3CCC(O)CC3)c(N)cc2c(=O)c2c(O)cc(O)cc21,–,–,–,–,–,–,> 50 µM,9.9 µM,3.4 µM,9.4 µM,9.2 µM,38 µM,5.4 µM,26 µM,IC50 (Homo sapiens [27]): 1.8 µM; IC90 (HL-60 [31]): 11.7 µM; Ratio [32]: 0.4; Ratio [33]: 0.2; IC50 (HL-60 [35]): 6.64 µM; IC90 (Homo sapiens [36]): 15.9 µM; Ratio [37]: 1.5
CCN(CC)CCn1c2cc(N3CCN(C)CC3)c(N)cc2c(=O)c2c(OC)cc(OC)cc21,3.4 µM,17 µM,5.8 µM,–,8.3 µM,–,–,–,–,–,–,–,–,–,–
CCN(CC)CCn1c2cc(N3CCN(C)CC3)c(N)cc2c(=O)c2c(O)cc(O)cc21,–,–,–,24 µM,–,35 µM,23 µM,7.1 µM,7.2 µM,13 µM,19 µM,16 µM,11 µM,16 µM,IC90 (LoVo [30]): 21 µM; IC50 (LoVo [38]): 17 µM
